# The source made the active and inactive calls. No cut-off for these calls is given here.
# Key:
# Phospholipase D2 [1] = molecular target: T1, Phospholipase D2 (Homo sapiens, UniProt O14939); test: Inhibition of GFP-tagged PLD2 in human HEK293 cells assessed as deuterated 1-butanol incorporation pretreated for 5 mins prior to substrate addition measured after 30 mins by mass spectrometry
# Phospholipase D1 = molecular target: T2, Phospholipase D1 (Homo sapiens, UniProt Q13393); test: Inhibition of PLD1 in human Calu-1 cells assessed as deuterated 1-butanol incorporation pretreated for 5 mins prior to substrate addition measured after 30 mins by mass spectrometry
# T2 sequence (Q13393 whole entry): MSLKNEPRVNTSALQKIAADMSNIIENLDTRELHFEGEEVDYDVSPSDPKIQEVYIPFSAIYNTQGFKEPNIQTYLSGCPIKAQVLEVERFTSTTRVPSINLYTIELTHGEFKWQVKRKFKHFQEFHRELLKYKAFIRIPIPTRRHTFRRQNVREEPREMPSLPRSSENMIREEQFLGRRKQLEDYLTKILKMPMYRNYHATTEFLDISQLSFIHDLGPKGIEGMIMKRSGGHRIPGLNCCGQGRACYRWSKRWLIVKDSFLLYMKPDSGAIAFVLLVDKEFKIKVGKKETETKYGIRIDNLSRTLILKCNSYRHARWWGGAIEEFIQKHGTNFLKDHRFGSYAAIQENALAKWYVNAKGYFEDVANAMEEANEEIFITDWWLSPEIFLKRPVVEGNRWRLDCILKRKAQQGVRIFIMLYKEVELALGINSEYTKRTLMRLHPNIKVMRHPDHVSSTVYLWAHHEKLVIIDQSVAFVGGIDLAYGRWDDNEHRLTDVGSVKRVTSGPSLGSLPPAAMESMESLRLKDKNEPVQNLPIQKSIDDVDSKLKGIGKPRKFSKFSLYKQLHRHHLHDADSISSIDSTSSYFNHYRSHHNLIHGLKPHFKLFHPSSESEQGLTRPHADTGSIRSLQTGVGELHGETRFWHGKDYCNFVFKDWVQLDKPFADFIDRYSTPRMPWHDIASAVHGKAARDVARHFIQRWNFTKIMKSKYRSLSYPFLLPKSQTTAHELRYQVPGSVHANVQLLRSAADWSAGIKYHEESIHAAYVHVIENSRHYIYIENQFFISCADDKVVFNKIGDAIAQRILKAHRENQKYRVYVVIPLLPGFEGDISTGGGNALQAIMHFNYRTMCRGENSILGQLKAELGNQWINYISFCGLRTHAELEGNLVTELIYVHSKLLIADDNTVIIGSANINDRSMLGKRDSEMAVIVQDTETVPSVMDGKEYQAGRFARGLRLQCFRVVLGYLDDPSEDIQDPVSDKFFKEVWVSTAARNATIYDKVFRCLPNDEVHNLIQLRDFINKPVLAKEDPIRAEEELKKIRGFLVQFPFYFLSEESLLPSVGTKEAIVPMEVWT
# in vivo [2] = details: black6 (printed 'balck6'), mouse, brain, ip, 10 mg/kg
# Phospholipase D2 [3] = molecular target: T1, Phospholipase D2; details: U-87MG ATCC
# in vivo [4] = details: black6 (printed 'balck6'), mouse, lung, ip, 10 mg/kg
# [5] = Solubility of the compound in PBS buffer; type: physicochemical
# [6] = Stability of the compound in PBS buffer up to 48 hrs; type: physicochemical
# [7] = Cytotoxicity against human U87MG cells assessed as cell viability up to 10 uM by WST-1 assay in presence of 10% FBS relative to control; type: cell-based; details: u-87mg atcc
# Method in brief: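 U87-MG cells in 10% FBS were exposed to compound at concentrations up to 10 μM. Viability was compared with DMSO vehicle.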
# U-87 MG = test: Increase in caspase 3/7 activation in human U87MG cells after 6 to 72 hrs under serum free conditions; type: functional, cell-based; details: U-87MG ATCC
# hERG (KCNH2) = hERG (KCNH2) (Homo sapiens, UniProt Q12809); test: Inhibition of human ERG at 10 uM by radioligand binding assay
# Chain of hERG (KCNH2) (Q12809 whole entry): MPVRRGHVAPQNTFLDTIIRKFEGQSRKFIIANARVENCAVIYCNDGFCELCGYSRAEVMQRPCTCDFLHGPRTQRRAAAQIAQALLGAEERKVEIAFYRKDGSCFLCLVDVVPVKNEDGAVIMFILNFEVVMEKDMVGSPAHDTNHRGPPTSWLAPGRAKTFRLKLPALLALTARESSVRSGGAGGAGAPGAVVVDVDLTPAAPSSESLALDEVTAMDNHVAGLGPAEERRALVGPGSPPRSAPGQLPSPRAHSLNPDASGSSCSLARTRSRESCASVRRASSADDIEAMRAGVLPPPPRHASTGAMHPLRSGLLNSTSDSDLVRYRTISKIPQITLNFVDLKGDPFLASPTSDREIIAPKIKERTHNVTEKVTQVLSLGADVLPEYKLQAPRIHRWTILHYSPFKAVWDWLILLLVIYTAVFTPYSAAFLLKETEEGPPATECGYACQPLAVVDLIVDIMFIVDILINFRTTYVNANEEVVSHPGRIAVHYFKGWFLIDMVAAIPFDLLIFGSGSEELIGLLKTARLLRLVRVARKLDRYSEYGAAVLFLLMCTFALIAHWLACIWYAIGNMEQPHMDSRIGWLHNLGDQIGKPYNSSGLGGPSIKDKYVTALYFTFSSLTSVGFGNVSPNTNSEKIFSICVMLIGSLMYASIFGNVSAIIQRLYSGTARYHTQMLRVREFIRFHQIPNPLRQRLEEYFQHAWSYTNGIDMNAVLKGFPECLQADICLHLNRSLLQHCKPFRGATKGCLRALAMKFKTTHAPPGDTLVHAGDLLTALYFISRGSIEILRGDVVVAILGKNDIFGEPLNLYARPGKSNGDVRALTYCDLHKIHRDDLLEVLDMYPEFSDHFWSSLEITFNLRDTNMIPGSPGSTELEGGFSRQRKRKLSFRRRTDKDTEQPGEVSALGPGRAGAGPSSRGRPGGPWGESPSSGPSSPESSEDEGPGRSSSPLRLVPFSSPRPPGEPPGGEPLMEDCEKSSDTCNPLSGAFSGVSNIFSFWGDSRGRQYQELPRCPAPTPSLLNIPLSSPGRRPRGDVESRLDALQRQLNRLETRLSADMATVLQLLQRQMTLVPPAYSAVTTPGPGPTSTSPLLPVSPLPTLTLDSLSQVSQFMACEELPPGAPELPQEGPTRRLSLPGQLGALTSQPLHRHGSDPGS
# T1 sequence (O14939 whole entry): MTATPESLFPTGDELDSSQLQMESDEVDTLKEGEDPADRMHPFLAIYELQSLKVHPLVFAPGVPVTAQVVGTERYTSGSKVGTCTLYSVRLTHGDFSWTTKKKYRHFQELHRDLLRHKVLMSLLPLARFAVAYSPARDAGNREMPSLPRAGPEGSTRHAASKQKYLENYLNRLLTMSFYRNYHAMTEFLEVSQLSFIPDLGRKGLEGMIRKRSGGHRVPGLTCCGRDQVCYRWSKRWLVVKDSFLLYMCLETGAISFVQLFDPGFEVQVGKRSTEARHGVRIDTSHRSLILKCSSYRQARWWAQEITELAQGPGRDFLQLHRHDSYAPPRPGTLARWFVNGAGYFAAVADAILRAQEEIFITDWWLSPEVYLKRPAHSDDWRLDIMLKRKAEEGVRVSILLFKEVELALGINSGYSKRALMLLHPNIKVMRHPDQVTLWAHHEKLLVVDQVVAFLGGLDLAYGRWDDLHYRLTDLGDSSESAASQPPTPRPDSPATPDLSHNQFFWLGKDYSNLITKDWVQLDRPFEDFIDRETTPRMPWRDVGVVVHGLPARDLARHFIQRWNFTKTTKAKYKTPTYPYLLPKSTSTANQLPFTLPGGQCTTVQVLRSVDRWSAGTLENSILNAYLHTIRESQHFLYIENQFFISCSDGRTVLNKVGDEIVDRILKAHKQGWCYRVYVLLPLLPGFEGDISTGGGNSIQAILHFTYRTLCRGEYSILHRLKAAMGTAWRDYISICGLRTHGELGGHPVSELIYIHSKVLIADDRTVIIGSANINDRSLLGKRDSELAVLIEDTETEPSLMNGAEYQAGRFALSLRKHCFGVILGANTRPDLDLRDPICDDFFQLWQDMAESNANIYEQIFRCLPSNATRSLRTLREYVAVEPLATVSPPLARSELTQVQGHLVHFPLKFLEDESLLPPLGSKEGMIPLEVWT
Compound,IC50 (Phospholipase D2 [1]),IC50 (Phospholipase D1),further results
C[C@@H](CN1CCC2(CC1)C(=O)NCN2c1cccc(F)c1)NC(=O)c1ccc(F)cc1,35 nM,20 nM,–
O=C(NCCN1CCC2(CC1)C(=O)NCN2c1cccc(F)c1)c1ccc(Br)cc1,200 nM,1540 nM,–
C[C@H](CN1CCC2(CC1)C(=O)NCN2c1cccc(F)c1)NC(=O)c1ccc(F)cc1,1060 nM,760 nM,–
C[C@H](CN1CCC2(CC1)C(=O)NCN2c1cccc(F)c1)NC(=O)c1ccc(F)c(F)c1,3450 nM,1400 nM,–
O=C(NCCN1CCC2(CC1)C(=O)NCN2c1cccc(F)c1)c1ccc(F)c(F)c1,–,–,AUC at 6 h (in vivo [2]): 0.08 µM·h; inhibition (Phospholipase D2 [3]): Dose-dependent effect; AUC at 6 h (in vivo [4]): 4.61 µM·h; solubility [5]: soluble; Stability [6]: Stable; Activity [7]: Non-toxic
O=C(NCCN1CCC2(CC1)C(=O)NCN2c1cccc(F)c1)c1ccc(F)cc1,350 nM,–,–
C[C@H](CN1CCC2(CC1)C(=O)NCN2c1cccc(F)c1)NC(=O)c1ccc(Br)cc1,800 nM,–,–
C[C@@H](CN1CCC2(CC1)C(=O)NCN2c1cccc(F)c1)NC(=O)c1ccc(F)c(F)c1,120 nM,86 nM,–
Cc1cccc(N2CNC(=O)C23CCN(C[C@H](C)NC(=O)c2ccc(Br)cc2)CC3)c1,–,–,Activity (U-87 MG): Active; solubility [5]: soluble; Stability [6]: Stable; Activity [7]: Non-toxic; inhibition at 10 µM (hERG (KCNH2)): > 50%

# From ChEMBL document CHEMBL2321744 (J Med Chem, 2013)
